Activity calls are given as the source filed them. The rule behind the calls is not given here.
Key:
[1] = system: Hs 683; assay: Growth inhibition in apoptosis-sensitive human Hs683 after 3 days by MTT assay; format: functional; conditions: Hs 683, 72 h
In short: (§1)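 Cells grown in RPMI with 10% heat-inactivated FCS, 4 mM glutamine, gentamicin and penicillin–streptomycin. Drug exposure 3 days, growth read by MTT colorimetric assay. Nine concentrations from 0.01 to 100 μM in semilog steps, six replicates each; IC50 derived per cell line.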

[2] = system: A549; assay: Growth inhibition in apoptosis-resistant human A549 after 3 days by MTT assay; format: functional; conditions: A549, 72 h; in short: as §1
[3] = system: U-373MG ATCC; assay: Inhibition of trypsin-like activity of 20S proteasome in human U373 cells at 70 uM after 2 days by bioluminescence assay; format: cell-based
In short: (§2)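 U373 GBM cells seeded at 5000 cells/mL and grown 48 h, then treated for two days. Cells washed in PBS and permeabilised with 0.025% digitonin. Proteasome-Glo reagent added with Suc-LLVY-Glo (chymotrypsin-like), Z-LRR-Glo (trypsin-like) or Z-nLPnLD-Glo (caspase-like) substrate. Luminescence read after 10 min in the dark and normalised to a parallel MTT viability assay; triplicates. MG-132 at 0.5 μM used as reference.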

[4] = system: MCF7; assay: Growth inhibition in apoptosis-sensitive human MCF7 after 3 days by MTT assay; format: functional; conditions: MCF7, 72 h; in short: as §1
[5] = system: SK-MEL-28; assay: Growth inhibition in apoptosis-resistant human SK-MEL-28 after 3 days by MTT assay; format: functional; conditions: SK-MEL-28, 72 h; in short: as §1
[6] = system: B16-F10; assay: Growth inhibition in mouse B16F10 after 3 days by MTT assay; format: functional; conditions: B16-F10, 72 h; in short: as §1
[7] = Chemical stability of the compound in MEM cell culture medium after 7 days by HPLC analysis; format: physicochemical; conditions: read-out: Stability
In short: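 Compound incubated in MEM culture medium at 37 °C for 7 days, then analysed by HPLC on RX-C8 (5 μm) column with MeOH–water 90:10 (0.1% TFA), diode-array detection. Expressed as % of incubated compound recovered.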

[8] = system: U-373MG ATCC; assay: Activation of caspase-like activity of 20S proteasome in human U373 cells at 70 uM after 2 days by bioluminescence assay; format: cell-based
In short: (§3)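 Caspase-like site, substrate Z-nLPnLD-Glo. U373 cells were plated at 5000 cells/mL for 48 h, then treated two days. Cells were PBS-washed and permeabilised with 0.025% digitonin before Proteasome-Glo reagent was added. Luminescence was read after 10 min in the dark. Triplicates, normalised to a parallel MTT viability assay under identical conditions.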

[9] = Growth inhibition in apoptosis-resistant human U373 after 3 days by MTT assay; format: functional, U-373MG ATCC; conditions: U373 MG, 72 h; in short: as §1
[10] = system: T98G; assay: Growth inhibition in apoptosis-resistant human T98G after 3 days by MTT assay; format: functional; conditions: 72 h; in short: as §1
[11] = system: PC-3; assay: Growth inhibition in apoptosis-sensitive human PC3 after 3 days by MTT assay; format: functional; conditions: PC-3, 72 h; in short: as §1
[12] = system: U-373MG ATCC; assay: Activation of chymotrypsin-like activity of 20S proteasome in human U373 cells at 70 uM after 2 days by bioluminescence assay; format: cell-based
In short: (§4)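 Chymotrypsin-like site, substrate Suc-LLVY-Glo. U373 cells were seeded at 5000 cells/mL for 48 h and exposed two days. After a PBS wash and 0.025% digitonin permeabilisation, Proteasome-Glo reagent was added. Bioluminescence was read after 10 min dark incubation. Triplicates, normalised by a concurrent MTT viability assay run in identical conditions.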

[13] = target: T1, Peroxisome proliferator-activated receptor gamma (Homo sapiens) (UniProt P37231); assay: Inhibition of PPARgamma activity in human U373 cells at 70 uM after 6 hrs by spectrophotometric analysis relative to control; format: cell-based; conditions: U-373MG ATCC
T1 sequence (whole entry): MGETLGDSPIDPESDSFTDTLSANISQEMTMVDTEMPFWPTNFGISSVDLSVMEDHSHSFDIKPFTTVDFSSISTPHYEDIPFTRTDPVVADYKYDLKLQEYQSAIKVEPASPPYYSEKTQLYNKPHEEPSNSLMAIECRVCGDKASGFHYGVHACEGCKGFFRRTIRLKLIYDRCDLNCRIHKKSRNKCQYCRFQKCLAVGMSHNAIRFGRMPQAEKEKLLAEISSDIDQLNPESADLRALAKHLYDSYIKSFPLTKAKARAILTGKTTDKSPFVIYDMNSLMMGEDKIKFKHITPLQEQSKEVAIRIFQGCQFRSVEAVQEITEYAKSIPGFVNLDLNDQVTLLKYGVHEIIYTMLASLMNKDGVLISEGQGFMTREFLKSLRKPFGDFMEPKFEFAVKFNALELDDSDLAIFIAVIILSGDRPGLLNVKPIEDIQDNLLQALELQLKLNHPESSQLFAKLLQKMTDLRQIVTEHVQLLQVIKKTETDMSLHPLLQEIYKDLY
In short: (§5)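 Human U373 glioblastoma cells exposed to compound for 6 h, then detached with trypsin. Nuclear extracts prepared by hypotonic lysis with Nonidet P-40 and extraction buffer with protease inhibitor, clarified at 14 000 g, 4 °C. Extracts bound overnight at 4 °C in a PPAR-γ transcription factor ELISA kit, with primary antibody then HRP anti-rabbit. Absorbance read at 450 nm; triplicates, mean ± SD versus control.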

[14] = target: T1, Peroxisome proliferator-activated receptor gamma (Homo sapiens); assay: Inhibition of PPARgamma activity in human U373 cells at 25 uM after 6 hrs by spectrophotometric analysis relative to control; format: cell-based; conditions: U-373MG ATCC; in short: as §5
[15] = system: U-373MG ATCC; assay: Inhibition of trypsin-like activity of 20S proteasome in human U373 cells at 25 uM after 2 days by bioluminescence assay; format: cell-based; in short: as §2
[16] = system: U-373MG ATCC; assay: Activation of caspase-like activity of 20S proteasome in human U373 cells at 25 uM after 2 days by bioluminescence assay; format: cell-based; in short: as §3
[17] = system: U-373MG ATCC; assay: Activation of chymotrypsin-like activity of 20S proteasome in human U373 cells at 25 uM after 2 days by bioluminescence assay; format: cell-based; in short: as §4
[18] = system: U-373MG ATCC; assay: Activation of chymotrypsin-like activity of 20S proteasome in human U373 cells at 80 uM after 2 days by bioluminescence assay; format: cell-based; in short: as §4
[19] = system: U-373MG ATCC; assay: Activation of caspase-like activity of 20S proteasome in human U373 cells at 80 uM after 2 days by bioluminescence assay; format: cell-based; in short: as §3
[20] = target: T1, Peroxisome proliferator-activated receptor gamma (Homo sapiens); assay: Inhibition of PPARgamma activity in human U373 cells at 80 uM after 6 hrs by spectrophotometric analysis relative to control; format: cell-based; conditions: U-373MG ATCC; in short: as §5
[21] = system: U-373MG ATCC; assay: Inhibition of trypsin-like activity of 20S proteasome in human U373 cells at 80 uM after 2 days by bioluminescence assay; format: cell-based; in short: as §2
[22] = system: U-373MG ATCC; assay: Activation of chymotrypsin-like activity of 20S proteasome in human U373 cells at 30 uM after 2 days by bioluminescence assay; format: cell-based; in short: as §4
[23] = target: T1, Peroxisome proliferator-activated receptor gamma (Homo sapiens); assay: Inhibition of PPARgamma activity in human U373 cells at 30 uM after 6 hrs by spectrophotometric analysis relative to control; format: cell-based; conditions: U-373MG ATCC; in short: as §5
[24] = system: U-373MG ATCC; assay: Inhibition of trypsin-like activity of 20S proteasome in human U373 cells at 30 uM after 2 days by bioluminescence assay; format: cell-based; in short: as §2
[25] = system: U-373MG ATCC; assay: Activation of caspase-like activity of 20S proteasome in human U373 cells at 30 uM after 2 days by bioluminescence assay; format: cell-based; in short: as §3
[26] = system: U-373MG ATCC; assay: Activation of caspase-like activity of 20S proteasome in human U373 cells at 60 uM after 2 days by bioluminescence assay; format: cell-based; in short: as §3
[27] = system: U-373MG ATCC; assay: Activation of chymotrypsin-like activity of human proteasome in U373 at 60 uM after 2 days by bioluminescence assay; format: cell-based; in short: as §4
[28] = system: U-373MG ATCC; assay: Inhibition of trypsin-like activity of 20S proteasome in human U373 cells at 60 uM after 2 days by bioluminescence assay; format: cell-based; in short: as §2
[29] = target: T1, Peroxisome proliferator-activated receptor gamma (Homo sapiens); assay: Inhibition of PPARgamma activity in human U373 cells at 60 uM after 6 hrs by spectrophotometric analysis relative to control; format: cell-based; conditions: U-373MG ATCC; in short: as §5

GI50 [2] [µM]	GI50 [4] [µM]	GI50 [5] [µM]	GI50 [6] [µM]	remaining at 168 h [7] [%]	GI50 [11] [µM]	SMILES	GI50 [1] [µM]	GI50 [9] [µM]	GI50 [10] [µM]	other results
40	38	> 100	31	94	43	COc1ccc2[nH]cc(CCNC(=O)[C@@]3(C)CC[C@]4(C)CC[C@]5(C)C(=CC(=O)[C@@H]6[C@@]7(C)CC[C@H](O)C(C)(C)[C@@H]7CC[C@]65C)[C@@H]4C3)c2c1	57	75	> 100	inhibition [3]: Active; Activity [8]: Active; Activity [12]: Active; inhibition [13]: Active
31	30	38	34	94	9	CC1(C)[C@@H](O)CC[C@]2(C)[C@H]3C(=O)C=C4[C@@H]5C[C@@](C)(C(=O)NCCNC(=S)Nc6ccccc6)CC[C@]5(C)CC[C@@]4(C)[C@]3(C)CC[C@@H]12	8	29	25	inhibition [14]: Active; inhibition [15]: Active; Activity [16]: Active; Activity [17]: Active
> 100	56	> 100	49	93	52	COc1ccc(CCNC(=O)[C@@]2(C)CC[C@]3(C)CC[C@]4(C)C(=CC(=O)[C@@H]5[C@@]6(C)CCC(=O)C(C)(C)[C@@H]6CC[C@]54C)[C@@H]3C2)cc1	91	69	> 100	Activity [18]: Active; Activity [19]: Active; inhibition [20]: Active; inhibition [21]: Active
42	28	32	23	89	36	COC(=O)[C@@]1(C)CC[C@]2(C)CC[C@]3(C)C(=CC(=O)[C@@H]4[C@@]5(C)C=C(I)C(=O)C(C)(C)[C@@H]5CC[C@]43C)[C@@H]2C1	48	42	6	Activity [22]: Active; inhibition [23]: Active; inhibition [24]: Active; Activity [25]: Active
52	34	> 100	37	86	34	COc1ccc(CCNC(=O)[C@@]2(C)CC[C@]3(C)CC[C@]4(C)C(=CC(=O)[C@@H]5[C@@]6(C)CC[C@H](O)C(C)(C)[C@@H]6CC[C@]54C)[C@@H]3C2)cc1OC	59	43	91	Activity [26]: Active; Activity [27]: Active; inhibition [28]: Active; inhibition [29]: Active

Reference: ChEMBL document CHEMBL1833790, “N-(2-{3-[3,5-bis(trifluoromethyl)phenyl]ureido}ethyl)-glycyrrhetinamide (6b): a novel anticancer glycyrrhetinic acid derivative that targets the proteasome and displays anti-kinase activity” (J Med Chem, 2011)
